Screening results (PubChem)
GRK2 inh = compounds blocking aptamer binding on GRK2 – biochemical, human GRK2, bead flow cytometry, HTS, primary screen. FAM-aptamer displacement from GRK2. inhibition of aptamer binding, % at 10 µM. 330,000 compounds, 0.59% hits. AID 488847, 2010;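 active = inhibition of aptamer binding above 40%, roughly 3 SD of noise, on plates passing a quality check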;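 also: median bead fluorescence of bound FAM aptamer so fluorescent compounds give negative values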
Target sequence (P25098 whole entry, looked up): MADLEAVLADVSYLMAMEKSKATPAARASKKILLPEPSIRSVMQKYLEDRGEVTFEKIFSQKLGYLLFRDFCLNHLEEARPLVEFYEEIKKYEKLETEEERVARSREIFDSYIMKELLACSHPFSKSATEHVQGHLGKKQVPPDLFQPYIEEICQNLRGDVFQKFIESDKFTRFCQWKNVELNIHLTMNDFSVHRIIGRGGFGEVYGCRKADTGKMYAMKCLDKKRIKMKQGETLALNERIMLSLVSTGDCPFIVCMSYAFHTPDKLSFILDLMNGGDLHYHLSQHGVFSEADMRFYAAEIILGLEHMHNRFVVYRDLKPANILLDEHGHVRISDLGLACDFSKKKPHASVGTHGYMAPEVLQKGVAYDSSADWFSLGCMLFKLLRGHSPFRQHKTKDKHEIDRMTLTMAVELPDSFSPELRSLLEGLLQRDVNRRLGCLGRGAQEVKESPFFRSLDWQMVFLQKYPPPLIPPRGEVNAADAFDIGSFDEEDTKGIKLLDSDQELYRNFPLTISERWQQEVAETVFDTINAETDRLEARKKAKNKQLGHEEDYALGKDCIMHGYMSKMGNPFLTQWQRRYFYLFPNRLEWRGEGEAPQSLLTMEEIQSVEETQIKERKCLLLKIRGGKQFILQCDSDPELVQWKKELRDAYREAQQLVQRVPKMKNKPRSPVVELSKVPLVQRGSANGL
SUMO1 PPI mod = modulators of SUMO1 protein-protein interactions, primary screen, biochemical, uHTS. Small ubiquitin-related modifier 1 (Homo sapiens), P63165. SUMO1 binding to a labelled peptide, TR-FRET, 1 h. inhibition, % at 20 µM. 360,000 compounds, 0.33% hits. AID 602429, 2012; in the data active = inhibition above about 37%
LMPTP inh = LMPTP phosphatase inhibitors, primary screen, biochemical, fluorescence intensity, uHTS; AID 651560, 2012; Low molecular weight phosphotyrosine protein phosphatase (Homo sapiens), P24666; inhibition, % at 20 µM; recombinant LMPTP-A, OMFP fluorogenic substrate; 360,000 compounds, 0.22% hits;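 active = compounds that cut the enzyme signal by at least half of the control window in the single-dose screen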;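 also: plate controls were DMSO wells with enzyme plus substrate for no effect and substrate without enzyme for full effect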
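test system = LMPTP-A | amount = 0.625 nM LMPTP-A final | reagent = fluorogenic phosphatase substrate OMFP at 400 µM final | incubation = 50 min at room temperature | benchmarks = no-enzyme low control, uninhibited high control | medium = Bis-Tris pH 6.0, DTT, detergent | signal = fluorescence intensity of OMFP turnover product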
DNMT1 inh = human DNMT1 methyltransferase inhibitors, primary screen, biochemical, molecular beacon, fluorescence, HinP1I cleavage, uHTS; DNA (cytosine-5)-methyltransferase 1 (Homo sapiens), P26358; inhibition (reported as % activation of signal), % at 10 µM; 360,000 compounds, 0.83% hits; AID 588458, 2011; in the data active = inhibition above about 50%
STEP inh = STEP phosphatase inhibitors, primary screen, biochemical, fluorescence intensity, uHTS; Tyrosine-protein phosphatase non-receptor type 5 (Homo sapiens), P54829; recombinant STEP, OMFP fluorogenic substrate; inhibition, % at 20 µM; 360,000 compounds, 0.25% hits;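 active = inhibition at 20 µM, scaled per plate between control wells, above about 37%, limit read from the data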;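 also: 0% = DMSO with enzyme and substrate and 100% = substrate only without enzyme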
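System: STEP (striatal-enriched tyrosine phosphatase) enzyme, cell-free; medium: Bis-Tris pH 6.0 buffer with DTT, detergent; dosing: 20 µM, 1% DMSO; times: reaction 20 min, ambient temperature; detection: fluorescence, 480/540 nm; read-out basis: normalized % inhibition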
Scp1 inh = Scp-1 phosphatase inhibitors, primary screen, biochemical, colorimetric, uHTS; Carboxy-terminal domain RNA polymerase II polypeptide A small phosphatase 1 (Homo …; Recombinant Scp1, phosphopeptide, malachite green phosphate absorbance; inhibition, % at 20 µM; 340,000 compounds, 0.88% hits; AID 493091, 2011;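 active = inhibition above about 50% at 20 µM, limit read from the data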;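 also: plate controls were DMSO wells with enzyme for no effect and wells lacking enzyme for full effect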
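System: truncated SCP-1 phosphatase (76-261aa); medium: Tris acetate buffer pH 5.5 with MgCl2 and Tween-20; incubation: 45 min room-temperature reaction, 5 min colour, 30 min stabiliser; compound: single 20 µM dose, 1% DMSO; reagent: Phosphorylated 17-residue peptide substrate; read-out: % inhibition at 20 µM; technique: colorimetric free-phosphate detection, absorbance 630 nm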
* hit, by the source's call; · = not tested or not shown. The list is not random: actives were taken first. Their share in the collection is about 2.1%.

SMILES	GRK2 inh	SUMO1 PPI mod	LMPTP inh	DNMT1 inh	STEP inh	Scp1 inh
CCC(NC(=O)CSc1nnnn1C1CC1)c1ccc(Br)cc1 (centres undefined)	0	5	0	3	-1	-8
COc1ccc(/C=N/NC(=O)c2ccc(NC(=O)c3cccc([N+](=O)[O-])c3)cc2)c(OC)c1	0	8	0	-26	0	-3
COc1ccc(NC(=O)c2cc(-c3sc(NC(=O)c4ccccc4)nc3C)n(-c3ccc(Br)cc3)n2)cc1	·	-4	0	·	·	·
Cc1nc2cc(C(=O)OCC(=O)NC34CC5CC(CC(C5)C3)C4)ccc2n1-c1ccccc1	41*	0	6	-1	3	1
CO[C@@]1(NC(=O)CSCC#N)C(=O)N2C(C(=O)O)=C(CSc3nnnn3C)CS[C@@H]21	9	12	-2	66*	3	65*
CC(=O)Nc1ccc(C(=O)N2CCCC(c3cc(C(=O)NCc4ccc(F)cc4)no3)C2)cc1 (centres undefined)	·	-1	0	5	0	·
Cc1ccc(Cc2c(C(C)(C)C)nc3cc(C)c(Br)c(C)n23)cc1	·	0	3	36	1	·
O=c1[nH][nH]c2c1[C@H](c1ccc(Cl)cc1)O[C@H](C1CC1)C2	·	2	-2	·	·	·
Cc1ccccc1Nc1cc2ccccc2c(=O)[nH]1	1	21	9	84*	8	-7
CC1(C(=O)NCc2ccccc2)CN(S(C)(=O)=O)CC(=O)N1CCCN1CCOCC1 (centres undefined)	·	-2	-1	·	·	·
COc1ccccc1C(=O)Nc1ccc2c(c1)nc1n2CCN(C2CCCCC2)C1	0	3	21	60*	2	-3
COc1cc(-c2ccc3oc(-c4ccsc4)cc(=O)c3c2)cc(OC)c1OC	5	8	5	-9	3	-12
CCN1/C(=C/c2ccc3cc(C)ccc3[n+]2CC)Sc2cc(C)c(C)cc21	·	-55	65*	-5	0	19
Cc1ccc2nc(-c3cc(-c4ccccc4)no3)cn2c1	0	62*	6	27	2	0
O=C(Cc1ccc(S(=O)(=O)N2CCOCC2)s1)Nc1ccc(N2CCOCC2)cc1	5	-11	2	2	3	4
COc1ccc(-n2cnnc2SCC(=O)NC2CC2)cc1	·	-2	-1	2	-3	·
Clc1nssc1=Nc1ccc(Br)cc1	·	-12	50*	-3	7	-1
O=C(/C=C/c1ccc(F)cc1)NC(=S)NNC(=O)c1cnccn1	1	-3	0	3	3	69*
CC(=O)Nc1ccc(S(=O)(=O)N2CCN(S(=O)(=O)c3ccc(NC(C)=O)cc3)CC2)cc1	0	-3	-3	0	1	-9
CCCCc1c(O)c2ccccc2n(CCCC)c1=O	1	6	0	-2	-4	-6
COc1cccc(C(NC(C)=O)c2nc(-c3ccccc3)cs2)c1 (centres undefined)	·	0	-2	-1	-6	·
O=C(c1ccco1)N(CCCN1CCOCC1)c1nc(-c2ccc(F)cc2)cs1	0	3	0	-6	2	0
O=C(OCC(=O)N1CCN(C(=O)c2ccco2)CC1)c1cc(-c2ccco2)nc2ccccc12	13	26	60*	97*	79*	87*
CN(C)c1ccc(C(=O)C=Cc2ccc([N+](=O)[O-])cc2)cc1	·	-14	55*	34	12	·
COc1ccc(-c2nnc(SCC(=O)NCc3ccco3)o2)cc1	0	-1	0	2	0	-4
SMILES	GRK2 inh	SUMO1 PPI mod	LMPTP inh	DNMT1 inh	STEP inh	Scp1 inh
COc1ccc(-n2c(Cc3cccn3C)nnc2SCC(=O)Nc2cccc(OC)c2)cc1	0	5	0	-1	2	-1
COc1ccc(/C=C/CN2CCC(C(=O)NC(c3ccc(F)cc3)c3ccc4ccccc4n3)CC2)cc1 (centres undefined)	·	-7	2	-8	4	·
COc1c(N2CCN(C(=S)NCc3ccccc3)C(C)C2)c(F)cc2c(=O)c(C(=O)O)cn(C3CC3)c12 (centres undefined)	1	5	53*	10	-10	-12
Nc1ccc2ncccc2c1N	6	45*	8	-6	0	-4
Cc1ccc(NC(=O)c2ccc(OC(=O)CCN3C(=O)c4ccccc4C3=O)cc2)cc1	0	21	0	50*	10	0
COc1ccccc1C(=O)N/N=C(\C)c1ccc(NC(=O)Cc2ccccc2)cc1	0	44*	-2	-4	1	1
S=c1[nH]nc(-c2ccco2)n1-c1ccccc1Cl	0	1	-3	0	-2	-14
COc1cc(/C=C2\SC(=S)N(c3cccnc3)C2=O)ccc1O	0	109*	13	57*	23	13
COc1cc(C(=O)NNC(=O)/C=C/c2ccco2)cc(OC)c1OC	42*	-14	0	25	2	30
Cc1ccc(S(=O)(=O)N2CC3C(=O)C[C@@H](c4ccccc4)N(S(=O)(=O)c4ccccc4Cl)C3CC2c2ccccc2)cc1 (some centres undefined)	·	-1	1	·	·	·
Cn1c(CCN2CCN(c3ccccn3)CC2)nc2cc(NC(=O)COc3ccc([N+](=O)[O-])cc3)ccc21	0	29	71*	1	0	-9
Cc1cc(-c2cc(NC=O)c3ncc(-c4cccc(C(=O)NCCN(C)C)c4)n3c2)cc(C)c1O	·	48*	-13	-4	6	·
CCN(CC)c1ccc(NC(=O)Cn2ncc3c(C)n(Cc4ccccc4F)c(C)c3c2=O)c(C)c1	0	-3	5	60*	4	-8
